From ChEMBL document CHEMBL3046406, “Herbicidal potential of ophiobolins produced by Drechslera gigantea” (2006)
The source made the active and inactive calls. No cut-off for these calls is given here.

Legend:
Type in all cases: functional
Sonchus oleraceus [1] = assay: Herbicidal activity against Sonchus oleraceus assessed as diameter of leaf necrosis at 50 ug/ml measured after 2 days post-compound treatment by leaf puncture assay
Summary of the method: (§1)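 Detached leaf segments (about 5 cm) from young greenhouse-grown plants, each with a superficial puncture lesion (0.5 mm) made by glass capillary. Compound dissolved in DMSO, diluted with distilled water (final DMSO 2%), 8 µL droplet applied. Segments held on moist filter paper at 25 °C under continuous fluorescent light (10000 lux). DMSO droplets as control. Necrosis scored visually on a 0–3 scale at day 2.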

Sonchus oleraceus [2] = assay: Herbicidal activity against Sonchus oleraceus assessed as diameter of leaf necrosis at 100 ug/ml measured after 2 days post-compound treatment by leaf puncture assay; summary of the method: as §1
Sonchus oleraceus [3] = assay: Herbicidal activity against Sonchus oleraceus assessed as diameter of leaf necrosis at 250 ug/ml measured after 2 days post-compound treatment by leaf puncture assay; summary of the method: as §1
Diplotaxis erucoides [4] = assay: Herbicidal activity against Diplotaxis erucoides assessed as diameter of leaf necrosis at 50 ug/ml measured after 2 days post compound treatment by leaf puncture assay; summary of the method: as §1
Diplotaxis erucoides [5] = assay: Herbicidal activity against Diplotaxis erucoides assessed as diameter of leaf necrosis at 100 ug/ml measured after 2 days post compound treatment by leaf puncture assay; summary of the method: as §1
Convolvulus arvensis [6] = assay: Herbicidal activity against Convolvulus arvensis assessed as diameter of leaf necrosis at 50 ug/ml measured after 2 days post compound treatment by leaf puncture assay; summary of the method: as §1
Convolvulus arvensis [7] = assay: Herbicidal activity against Convolvulus arvensis assessed as diameter of leaf necrosis at 100 ug/ml measured after 2 days post compound treatment by leaf puncture assay; summary of the method: as §1
Convolvulus arvensis [8] = assay: Herbicidal activity against Convolvulus arvensis assessed as diameter of leaf necrosis at 250 ug/ml measured after 2 days post compound treatment by leaf puncture assay; summary of the method: as §1
Chenopodium album [9] = assay: Herbicidal activity against Chenopodium album assessed as diameter of leaf necrosis at 50 ug/ml measured after 2 days post compound treatment by leaf puncture assay; summary of the method: as §1
Chenopodium album [10] = assay: Herbicidal activity against Chenopodium album assessed as diameter of leaf necrosis at 250 ug/ml measured after 2 days post compound treatment by leaf puncture assay; summary of the method: as §1
Chenopodium album [11] = assay: Herbicidal activity against Chenopodium album assessed as diameter of leaf necrosis at 100 ug/ml measured after 2 days post compound treatment by leaf puncture assay; summary of the method: as §1
Amaranthus retroflexus [12] = assay: Herbicidal activity against Amaranthus retroflexus assessed as diameter of leaf necrosis at 50 ug/ml measured after 2 days post compound treatment by leaf puncture assay; summary of the method: as §1
Amaranthus retroflexus [13] = assay: Herbicidal activity against Amaranthus retroflexus assessed as diameter of leaf necrosis at 250 ug/ml measured after 2 days post compound treatment by leaf puncture assay; summary of the method: as §1
Amaranthus retroflexus [14] = assay: Herbicidal activity against Amaranthus retroflexus assessed as diameter of leaf necrosis at 100 ug/ml measured after 2 days post compound treatment by leaf puncture assay; summary of the method: as §1
Setaria viridis [15] = assay: Herbicidal activity against Setaria viridis assessed as diameter of leaf necrosis at 50 ug/ml measured after 2 days post compound treatment by leaf puncture assay; summary of the method: as §1
Setaria viridis [16] = assay: Herbicidal activity against Setaria viridis assessed as diameter of leaf necrosis at 100 ug/ml measured after 2 days post compound treatment by leaf puncture assay; summary of the method: as §1
Setaria viridis [17] = assay: Herbicidal activity against Setaria viridis assessed as diameter of leaf necrosis at 250 ug/ml measured after 2 days post compound treatment by leaf puncture assay; summary of the method: as §1
Bromus sterilis [18] = assay: Herbicidal activity against Bromus sterilis assessed as diameter of leaf necrosis at 250 ug/ml measured after 2 days post compound treatment by leaf puncture assay; summary of the method: as §1
[19] = tested on: Avena sterilis subsp. ludoviciana; assay: Herbicidal activity against Avena sterilis subsp. ludoviciana assessed as diameter of leaf necrosis at 50 ug/ml measured after 2 days post compound treatment by leaf puncture assay; summary of the method: as §1
[20] = tested on: Avena sterilis subsp. ludoviciana; assay: Herbicidal activity against Avena sterilis subsp. ludoviciana assessed as diameter of leaf necrosis at 100 ug/ml measured after 2 days post compound treatment by leaf puncture assay; summary of the method: as §1
[21] = tested on: Avena sterilis subsp. ludoviciana; assay: Herbicidal activity against Avena sterilis subsp. ludoviciana assessed as diameter of leaf necrosis at 250 ug/ml measured after 2 days post compound treatment by leaf puncture assay; summary of the method: as §1
Diplotaxis erucoides [22] = assay: Herbicidal activity against Diplotaxis erucoides assessed as diameter of leaf necrosis at 250 ug/ml measured after 2 days post compound treatment by leaf puncture assay; summary of the method: as §1
Phalaris canariensis [23] = assay: Herbicidal activity against Phalaris canariensis assessed as diameter of leaf necrosis at 50 ug/ml measured after 2 days post compound treatment by leaf puncture assay; summary of the method: as §1
Phalaris canariensis [24] = assay: Herbicidal activity against Phalaris canariensis assessed as diameter of leaf necrosis at 100 ug/ml measured after 2 days post compound treatment by leaf puncture assay; summary of the method: as §1
Phalaris canariensis [25] = assay: Herbicidal activity against Phalaris canariensis assessed as diameter of leaf necrosis at 250 ug/ml measured after 2 days post compound treatment by leaf puncture assay; summary of the method: as §1
Oloptum miliaceum [26] = assay: Herbicidal activity against Piptatherum miliaceum assessed as diameter of leaf necrosis at 50 ug/ml measured after 2 days post compound treatment by leaf puncture assay; summary of the method: as §1
Oloptum miliaceum [27] = assay: Herbicidal activity against Piptatherum miliaceum assessed as diameter of leaf necrosis at 100 ug/ml measured after 2 days post compound treatment by leaf puncture assay; summary of the method: as §1
Oloptum miliaceum [28] = assay: Herbicidal activity against Piptatherum miliaceum assessed as diameter of leaf necrosis at 250 ug/ml measured after 2 days post compound treatment by leaf puncture assay; summary of the method: as §1
Echinochloa crus-galli [29] = assay: Herbicidal activity against Echinochloa crus-galli (barnyard grass) assessed as diameter of leaf necrosis at 50 ug/ml measured after 2 days post compound treatment by leaf puncture assay; summary of the method: as §1
Echinochloa crus-galli [30] = assay: Herbicidal activity against Echinochloa crus-galli (barnyard grass) assessed as diameter of leaf necrosis at 100 ug/ml measured after 2 days post compound treatment by leaf puncture assay; summary of the method: as §1
Echinochloa crus-galli [31] = assay: Herbicidal activity against Echinochloa crus-galli (barnyard grass) assessed as diameter of leaf necrosis at 250 ug/ml measured after 2 days post compound treatment by leaf puncture assay; summary of the method: as §1
Digitaria sanguinalis [32] = assay: Herbicidal activity against Digitaria sanguinalis (hairy crabgrass) assessed as diameter of leaf necrosis at 50 ug/ml measured after 2 days post compound treatment by leaf puncture assay; summary of the method: as §1
Digitaria sanguinalis [33] = assay: Herbicidal activity against Digitaria sanguinalis (hairy crabgrass) assessed as diameter of leaf necrosis at 100 ug/ml measured after 2 days post compound treatment by leaf puncture assay; summary of the method: as §1
Digitaria sanguinalis [34] = assay: Herbicidal activity against Digitaria sanguinalis (hairy crabgrass) assessed as diameter of leaf necrosis at 250 ug/ml measured after 2 days post compound treatment by leaf puncture assay; summary of the method: as §1
Cynodon dactylon [35] = assay: Herbicidal activity against Cynodon dactylon assessed as diameter of leaf necrosis at 50 ug/ml measured after 2 days post compound treatment by leaf puncture assay; summary of the method: as §1
Cynodon dactylon [36] = assay: Herbicidal activity against Cynodon dactylon assessed as diameter of leaf necrosis at 100 ug/ml measured after 2 days post compound treatment by leaf puncture assay; summary of the method: as §1
Cynodon dactylon [37] = assay: Herbicidal activity against Cynodon dactylon assessed as diameter of leaf necrosis at 250 ug/ml measured after 2 days post compound treatment by leaf puncture assay; summary of the method: as §1
Bromus sterilis [38] = assay: Herbicidal activity against Bromus sterilis assessed as diameter of leaf necrosis at 50 ug/ml measured after 2 days post compound treatment by leaf puncture assay; summary of the method: as §1
Bromus sterilis [39] = assay: Herbicidal activity against Bromus sterilis assessed as diameter of leaf necrosis at 100 ug/ml measured after 2 days post compound treatment by leaf puncture assay; summary of the method: as §1

Row | SMILES | Activity (Sonchus oleraceus [1]) [mm] | Activity (Sonchus oleraceus [2]) [mm] | Activity (Sonchus oleraceus [3]) [mm] | Activity (Diplotaxis erucoides [4]) [mm] | Activity (Diplotaxis erucoides [5]) [mm] | Activity (Convolvulus arvensis [6]) [mm] | Activity (Convolvulus arvensis [7]) [mm] | Activity (Convolvulus arvensis [8]) [mm] | Activity (Chenopodium album [9]) [mm] | Activity (Chenopodium album [10]) [mm] | Activity (Chenopodium album [11]) [mm] | Activity (Amaranthus retroflexus [12]) [mm] | Activity (Amaranthus retroflexus [13]) [mm] | Activity (Amaranthus retroflexus [14]) [mm] | Activity (Setaria viridis [15]) [mm] | Activity (Setaria viridis [16]) [mm] | Activity (Setaria viridis [17]) [mm] | Activity (Bromus sterilis [18]) [mm] | Activity [19] [mm] | Activity [20] [mm] | also measured
1 | CC(C)=C[C@H]1C[C@H](C)[C@]2(CC[C@]3(C)C[C@H]4[C@H](C(=O)C[C@@]4(C)O)/C(C=O)=C\C[C@H]32)O1 [OPHIOBOLIN A] | >3 | >3 | >3 | 2 | 2 | 2 | 2 | 2 | 2 | >3 | 2 | 2 | >3 | 2 | >3 | >3 | >3 | >3 | >3 | >3 | Activity [21]: >3 mm; Activity (Diplotaxis erucoides [22]): 2 mm; Activity (Phalaris canariensis [23]): >3 mm; Activity (Phalaris canariensis [24]): >3 mm; Activity (Phalaris canariensis [25]): >3 mm; Activity (Oloptum miliaceum [26]): 1 mm; Activity (Oloptum miliaceum [27]): 2 mm; Activity (Oloptum miliaceum [28]): >3 mm; Activity (Echinochloa crus-galli [29]): >3 mm; Activity (Echinochloa crus-galli [30]): >3 mm; Activity (Echinochloa crus-galli [31]): >3 mm; Activity (Digitaria sanguinalis [32]): >3 mm; Activity (Digitaria sanguinalis [33]): >3 mm; Activity (Digitaria sanguinalis [34]): >3 mm; Activity (Cynodon dactylon [35]): inactive; Activity (Cynodon dactylon [36]): inactive; Activity (Cynodon dactylon [37]): 1 mm; Activity (Bromus sterilis [38]): 1 mm; Activity (Bromus sterilis [39]): 2 mm
2 | CC(C)=C[C@H]1C[C@H](C)[C@]2(CC[C@]3(C)C[C@H]4[C@@H](C(=O)C[C@@]4(C)O)/C(C=O)=C\C[C@H]32)O1 [6-EPI-OHPIOBOLIN A] | >3 | >3 | >3 | 2 | 2 | 2 | 2 | 2 | 2 | >3 | 2 | 1 | 1 | 1 | >3 | >3 | >3 | 2 | 2 | 2 | Activity [21]: 2 mm; Activity (Diplotaxis erucoides [22]): 2 mm; Activity (Phalaris canariensis [23]): 1 mm; Activity (Phalaris canariensis [24]): 2 mm; Activity (Phalaris canariensis [25]): >3 mm; Activity (Oloptum miliaceum [26]): 1 mm; Activity (Oloptum miliaceum [27]): 1 mm; Activity (Oloptum miliaceum [28]): 2 mm; Activity (Echinochloa crus-galli [29]): 1 mm; Activity (Echinochloa crus-galli [30]): 2 mm; Activity (Echinochloa crus-galli [31]): 2 mm; Activity (Digitaria sanguinalis [32]): 2 mm; Activity (Digitaria sanguinalis [33]): 2 mm; Activity (Digitaria sanguinalis [34]): >3 mm; Activity (Cynodon dactylon [35]): inactive; Activity (Cynodon dactylon [36]): 1 mm; Activity (Cynodon dactylon [37]): 2 mm; Activity (Bromus sterilis [38]): 1 mm; Activity (Bromus sterilis [39]): 1 mm
